The sample as a whole holds a higher share of hits than the screen did.
S1P3 antagonist = antagonists of human S1P3 receptor; actives 0.27% (n = 170,000); inhibition, % at 4.98 µM; CHO S1P3 NFAT-BLA reporter, FRET fluorescence, antagonist mode; AID 485; Q99500;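 active means inhibition above the plate cutoff, the mean inhibition of test wells on that plate plus 3 SD, cut at about 28% in these data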;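 further: cells challenged with S1P at its EC80 of 0.8 µM; blue over green emission ratio from cleaved BLA substrate after 4 h stimulation; 0% = S1P-stimulated wells and 100% = unstimulated DMSO-only wells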
S1P4 ag = agonists of human S1P4 receptor | S1P4-expressing cell line, agonist reporter assay | activation, % at 4.98 µM | actives 0.35% (n = 220,000) | O95977; in the data active means activation above about 11%;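 further: 0% = DMSO vehicle and 100% = reference agonist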
Lmaj promast = Leishmania major promastigote growth inhibition. Leishmania major promastigotes, resazurin fluorescence viability. inhibition, % at 10 µM. actives 9% (n = 200,000); in the data active means inhibition above about 50%;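 further: promastigotes grown with compound for 44 hours at 28 °C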
Mdm2 ligase inh = blocks human Mdm2 ubiquitin ligase activity. cell-based MDM2 ubiquitination luciferase reporter, 2 h; 0 = plate control, 100 = twice control, blank-subtracted. signal enhancement, % at 5 µM. AID 1230. actives 0.11% (n = 210,000). Q00987;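 active means signal enhancement of 30% or more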;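 further: luminescence tracks abundance of the self-degrading MDM2-luciferase fusion protein; higher signal means inhibition of MDM2 E3 ligase activity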
Target sequence (Q00987 whole entry, looked up, the tested form may be a part): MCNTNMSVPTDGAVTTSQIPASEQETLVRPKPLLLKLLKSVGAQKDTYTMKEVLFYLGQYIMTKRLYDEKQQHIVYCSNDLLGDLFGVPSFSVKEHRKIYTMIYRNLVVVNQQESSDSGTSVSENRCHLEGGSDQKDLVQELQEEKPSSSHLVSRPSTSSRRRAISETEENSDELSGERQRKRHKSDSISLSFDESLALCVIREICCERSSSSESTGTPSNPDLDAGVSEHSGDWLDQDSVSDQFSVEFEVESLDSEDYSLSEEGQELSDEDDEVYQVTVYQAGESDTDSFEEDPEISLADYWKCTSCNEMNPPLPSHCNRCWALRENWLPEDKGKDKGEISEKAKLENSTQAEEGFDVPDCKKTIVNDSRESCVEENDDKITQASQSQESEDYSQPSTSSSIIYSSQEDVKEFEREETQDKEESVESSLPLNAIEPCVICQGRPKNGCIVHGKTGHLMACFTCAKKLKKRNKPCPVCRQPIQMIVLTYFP
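test system = mammalian cells stably expressing self-ubiquitinating, self-degrading MDM2 E3–luciferase fusion | quantity = 2000 cells/well | incubation = cell settling 4 h, compound treatment 2 h, both 37 °C | signal = luminescence with SteadyLite reagent, 15 min at room temperature | evaluation = % enhancement relative to plate controls after blank subtraction | benchmarks = plate controls and plate blanks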
S1P4 antag = human S1P4 receptor antagonism | O95977 | S1P4-expressing cells, antagonist mode, reporter read-out | inhibition, % at 4.98 µM | actives 0.26% (n = 220,000); in the data active means inhibition above about 29%;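 further: 0% = wells stimulated with agonist and 100% = vehicle wells without agonist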
Lmaj promast 1uM = blocks Leishmania major promastigote growth at 1 uM, repeat screen. shares compounds with Lmaj promast. L. major promastigote growth, resazurin fluorescence, 48 h. inhibition, % at 1 µM. actives 13% (n = 1,100);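 active means inhibition above about 50% in both repeat tests, limit read from the data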
* marks the source's active call; other numbers are inactive results; ? = inconclusive; nt = no result given.

SMILES | S1P3 antagonist | S1P4 ag | Lmaj promast | Mdm2 ligase inh | S1P4 antag | Lmaj promast 1uM
O=C(O)/C=C/S(=O)(=O)c1ccc2ccccc2c1 | 0 | -2 | nt | -8 | 15 | nt
COC(=O)C1=C(N)N(c2ccc(F)cc2)C2=C(C(=O)CCC2)C1c1ccc2c(c1)OCO2 (configuration not stated) | nt | 0 | 72* | -1 | -20 | 15
CC(C)n1c(O)c(N=NC(=O)Cn2ccc(C(F)(F)F)n2)c2ccccc21 | 2 | 3 | -8 | -25 | -4 | nt
COc1ccc(C/C(O)=C(\C#N)c2nc3ccccc3[nH]2)cc1OC | -12 | 0 | -2 | -4 | 14 | nt
C=CCON/C(CCC)=C1\C(=O)C(C(=O)OC)C(C)(C)CC1=NC (configuration not stated) | -8 | 0 | 4 | -1 | 12 | nt
Cc1nnc(Nc2ccccn2)c2ccccc12 | nt | -1 | 70* | 5 | -9 | 90*
Cc1nn(C)c(Cl)c1C(N)=O | -24 | -2 | 0 | -10 | 1 | nt
CC12CCC(O)CC1=CCC1C2CCC2(C)C1CCC21CCC(=O)O1 (configuration not stated) | 0 | 0 | 68* | -2 | -12 | -10
Oc1ccc(Cl)cc1C1=NCCNC(C(F)(F)C(F)F)=C1 | nt | -5 | 76* | -20 | -12 | -18
OC(COCC1COc2ccccc2O1)CN1CCc2ccccc2C1 (configuration not stated) | nt | -1 | 99* | -15 | -7 | 2
Cc1c(NC(=O)C(C)OC(=O)c2sc3ccccc3c2Cl)c(=O)n(-c2ccccc2)n1C (configuration not stated) | 6 | 0 | -2 | 1 | 0 | nt
CN(C)S(=O)(=O)c1cccc(-n2sc3ccccc3c2=O)c1 | -6 | -1 | 55* | -22 | -13 | -4
O=C(COc1ncnc2ccccc12)Nc1ccc(S(=O)(=O)N2CCOCC2)cc1 | -9 | 0 | nt | -3 | 4 | nt
Cc1cc2c(cc1C)CSC(c1ccccc1O)SC2 | nt | 0 | 97* | -8 | -4 | -9
COc1cc(NC(=O)Cn2nnc(-c3ccncc3)n2)cc(OC)c1 | -15 | -3 | 90* | -11 | 3 | -10
CCOC(=O)C1=C(C)NC(=O)NC1c1ccc(Br)s1 (configuration not stated) | nt | 0 | 66* | nt | -7 | -9
CC(C)NC(=S)N1CCN(C/C=C/c2ccccc2)CC1 | -11 | -2 | 5 | -7 | 4 | nt
Cn1c(C(=O)N2CCc3ccccc3C2)cc2c(=O)n3ccccc3nc21 | 22 | 2 | 97* | -8 | 5 | -9
CCCC1COC(Cn2cncn2)(c2ccc(C)cc2)O1 (configuration not stated) | -15 | 1 | 55* | -17 | -13 | -1
CC1(C)CN(c2ccccc2)N(C(=O)c2ccc(C#N)cc2)C1=O | nt | 3 | 54* | -12 | -25 | -16
CCCN(CC1CC1)C(=O)COC(=O)c1ccc(CNS(=O)(=O)c2ccc(F)c(Cl)c2)cc1 | 1 | 1 | -6 | 12 | -8 | nt
O=C(Oc1ccc(Cl)c2cccnc12)c1cccc([N+](=O)[O-])c1 | 3 | 1 | 99* | -2 | -18 | 1
CS(=O)(=O)c1ccc2nc(NC(=O)c3ccc(NS(=O)(=O)c4ccc(F)c(F)c4)cc3)sc2c1 | -19 | -1 | nt | nt | 2 | nt
COc1ccc(/C=C(/C#N)C(=O)Nc2cccc(C)c2C)cc1C(=O)O | nt | -3 | -4 | -5 | -10 | nt
Cc1nn(CCOc2cccc(Br)c2)c(C)c1[N+](=O)[O-] | -4 | 0 | 10 | -20 | -20 | nt
SMILES | S1P3 antagonist | S1P4 ag | Lmaj promast | Mdm2 ligase inh | S1P4 antag | Lmaj promast 1uM
COc1cc(/C=C2/SC(=S)N(CC(=O)Nc3cccnc3)C2=O)cc(OC)c1OC | -1 | 0 | -4 | -4 | -5 | nt
Cc1nccc(-c2ccc(-n3cnc4ccccc43)cc2)n1 | nt | 1 | 62* | -12 | -13 | -10
C1=C(CCNCC2CCCCC2)CCCC1 | nt | 2 | 92* | 0 | 8 | 47
Cc1ccc(N(CC(O)CON=C2c3ccccc3-c3ccccc32)S(C)(=O)=O)cc1 (configuration not stated) | nt | 1 | 100* | 3 | -6 | ?
COc1ccc(Br)c(C(=O)N2CCN(S(=O)(=O)c3cccs3)CC2)c1 | 3 | -1 | nt | nt | -2 | nt
COc1ccc(CNCCC(c2ccc(OC(C)C)cc2)C(C)C)cc1OC (configuration not stated) | nt | 0 | 98* | -25 | 0 | 10

Bioassay records: PubChem BioAssay, several laboratories
